Casp6 inh = human caspase-6 inhibitors, primary screen, biochemical, VEID-R110 fluorescence, single point, set 2; purified caspase-6, Z-VEID-R110 cleavage fluorescence; inhibition, % at 12.5 µM; 0.53% of 350,000 active; AID 686996, 2013;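 active means mean inhibition across replicates at least about 35%, with every replicate also reaching that limit, limit read from the data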;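 further: 0% = median of neutral control wells and 100% = no fluorescence left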
Target sequence (P55212 24-179 limits assumed): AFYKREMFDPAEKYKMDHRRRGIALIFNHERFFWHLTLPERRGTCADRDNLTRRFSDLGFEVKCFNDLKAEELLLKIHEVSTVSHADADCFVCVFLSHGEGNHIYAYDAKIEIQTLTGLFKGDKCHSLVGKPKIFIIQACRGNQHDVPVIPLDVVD
Target sequence (P55212 194-293 limits assumed): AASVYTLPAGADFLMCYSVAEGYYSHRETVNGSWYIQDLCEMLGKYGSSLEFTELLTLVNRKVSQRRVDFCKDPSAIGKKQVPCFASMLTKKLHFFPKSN
S100A4 inh HTS = inhibitors of S100A4-myosin IIA peptide binding, primary screen, biochemical, fluorescence polarization, TAMRA-MyoIIA peptide; Protein S100-A4 (Homo sapiens), P26447; inhibition, % at 10.7 µM; 0.14% of 360,000 active; AID 652163, 2013;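 active means mean inhibition of at least 70% across replicates, with every replicate also reaching that level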
Target sequence (P26447 whole entry, looked up): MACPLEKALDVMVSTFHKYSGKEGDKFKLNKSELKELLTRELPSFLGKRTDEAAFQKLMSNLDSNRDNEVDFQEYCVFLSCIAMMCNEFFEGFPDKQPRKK
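Test system: S100A4 monomer protein; Medium: HEPES pH 7.2 with CaCl2, KCl, NaCl, DTT, Triton; Probe or stimulus: TAMRA-labelled myosin IIA heavy-chain peptide probe, 5 nM; Doses: one dose per compound; Times: polarization read 5 min after assay mix addition, stable 5–60 min; Benchmarks: neutral control DMSO, positive control TFP.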
RAD52 anneal inh = RAD52 DNA annealing inhibitors, primary screen, biochemical, FRET, single point, set 2; DNA repair protein RAD52 homolog (Homo sapiens), P43351; 0.46% of 360,000 active; inhibition, % at 18.7 µM; AID 651710, 2012; recombinant RAD52 DNA annealing, FRET fluorescence;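 active means every replicate showing at least 50% inhibition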
MLL AF4-AF9 inh = inhibitors of AF4 peptide binding to AF9, primary screen, biochemical, AlphaScreen, biotin-AF4 peptide, FLAG-AF9, single point; 0.47% of 350,000 active; inhibition, % at 10 µM;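 active means every replicate reaching a set inhibition limit, whatever the replicate mean, cut at about 25% in these data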;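 further: 0% = plate neutral control median and 100% = total signal loss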
RAD54 inh = inhibitors of human RAD54 branch migration, primary screen, biochemical, fluorescence, single point. RAD54 Holliday junction branch migration, FAM/BHQ fluorescence. inhibition, % at 10.4 µM. 0.14% of 360,000 active. AID 602329, 2012;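 active means mean normalized replicate activity at least 40 and at least half of replicates scoring 40 or more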;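 further: 0% = median of neutral control wells and 100% = median of positive control wells; inhibitors cause a drop in the FAM fluorescence signal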
XiGFP reactiv = activators of inactive X chromosome reactivation, primary screen, imaging, XiGFP fibroblasts, GFP high-content imaging, set 2; XiGFP mouse fibroblasts, % GFP-positive cells imaging, 3 d; cells co-treated with 5-aza-dC sensitizer; scaled so ellipticine positive control = 100%; activation, % at 7.58 µM; 0.055% of 360,000 active; AID 743238, 2013;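 active means mean normalized replicate activation at least 10% and every replicate at or above 10%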;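 further: 0% = median of on-plate neutral control wells and 100% = ellipticine 6 µM median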
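Material: SV40-immortalized XiGFP fibroblast cells, line 68-5-11 | Buffer or medium: DMEM containing 5-aza-dC | Dosing: One concentration, pinned | Times: 3 d treatment, 15 min room-temperature fixation | Controls: Ellipticine 6 µM positive control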
Active calls of the source: *; ? = inconclusive; · = no result given; ! = not confirmed by another sample. Only some compounds are listed: those with a hit (about 1.3% of all), similar ones and a draw of the others.

SMILES | Casp6 inh | S100A4 inh HTS | RAD52 anneal inh | MLL AF4-AF9 inh | RAD54 inh | XiGFP reactiv
CO[C@@H]1CN(C)C(=O)c2ccc(NS(=O)(=O)c3ccc(F)cc3)cc2OC[C@H](C)NC[C@H]1C | 1 | 0 | -5 | -2 | 0 | 0
Cc1ccccc1NC(=O)C1CCN(S(=O)(=O)c2ccc3c(c2)NC(=O)C(C)S3)CC1 (stereo not given) | 5 | 111* | -236 | 1 | 0 | 0
O=C1C(Cl)=C(N2CCN(c3ccccc3[N+](=O)[O-])CC2)C(=O)c2ccccc21 | 2 | -8 | -5 | ? | 0 | 35*
COCC(=O)NCc1ccc2c(c1)cc(C)n2C | -2 | -1 | -16 | 1 | · | 0
Fc1ccc(F)c(CN2[C@@H]3CNC[C@H]2C3c2ccc(-c3ccncc3)cc2)c1 (stereo not given in full) | 1 | -6 | 81*! | 26*! | · | 0
CCC1CCc2sc(C(=O)NNC(=O)c3ccncc3)cc2C1 (stereo not given) | 59* | -2 | 0 | -1 | · | 0
C[C@@H]1CN([C@H](C)CO)C(=O)c2cc(NC(=O)C3CCCCC3)ccc2O[C@@H]1CN(C)S(C)(=O)=O | -1 | -14 | -6 | -2 | 2 | 0
O=C1c2ccccc2C(=O)c2c(Nc3ccc(CCO)cc3)ccc(O)c21 | 1 | 7 | -12 | 50* | 2 | 0
CCN1CCN(S(=O)(=O)c2ccc(Cl)c(C(=O)N(C)C3CCCCC3)c2)CC1 | -227 | -2 | -134 | 26* | 13 | 0
CN(C)c1ccc(/C=C/c2ccc3ccccc3[n+]2C)cc1 | · | · | · | · | 81* | 0
CC1(C)C=C2C(=NN(c3ccccc3)C(N)=C2C#N)CO1 | 84* | 10 | -28 | 15 | -10 | 0
COc1ccc(N[C@@H]2CCN3C(=O)c4ccccc4[C@@H]3C[C@H]2O)cc1 | 6 | -4 | -5 | 0 | 0 | 0
O=C(c1cccnc1)N1CC(=O)N2[C@H](CO)[C@H](c3ccc(/C=C/c4ccccc4)cc3)[C@@H]2C1 | -1 | -13 | 3 | 2 | · | 0
Oc1ccc2c(c1)OCC1(O)Cc3cc(O)c(O)cc3C21 (stereo not given) | 31 | -1 | -24 | 26* | -16 | ·
CCc1nc2ccc(C(=O)NCc3ccccc3OC)cn2c1N(C)Cc1ccc(N(C)C)cc1 | -3 | -5 | -101 | 26* | 2 | 0
O=C(C[C@@H]1CC[C@@H](NC(=O)Nc2ccc3c(c2)OCO3)[C@H](CO)O1)NCc1ccc(F)cc1 | -2 | -2 | -6 | -1 | -2 | -1
COc1ccc(/C=C/C(=O)O)cc1Cl | 0 | -6 | -7 | 43* | -3 | 0
COc1cccc(-c2ccc(C3[C@H]4CNC[C@@H]3N4C(=O)Nc3ccccc3Cl)cc2)c1 (stereo not given in full) | 3 | -9 | 51*! | -3 | · | 0
Nc1ccc(C(=O)O)cc1S(=O)(=O)O | -2 | 1 | -12 | 1 | 1 | 0
N#C[C@@H]1[C@H](c2ccccc2C2=CCCCC2)[C@H](CO)N1C(=O)NC1CCCC1 | 0 | 131* | 12 | -1 | · | 0
C[C@@H]1CN([C@H](C)CO)C(=O)c2cccc(NC(=O)c3ccc(-c4nccs4)cc3)c2O[C@H]1CN(C)S(=O)(=O)c1cn(C)cn1 | 3 | 3 | -10 | -2 | 3 | 0
COc1ccc(NC(=O)N(C)C[C@H]2OCCCC[C@@H](C)Oc3ccc(NS(=O)(=O)c4ccccc4)cc3C(=O)N([C@H](C)CO)C[C@@H]2C)cc1 | 3 | 2 | 99* | -1 | 0 | 0
CN(C)CCCN(C(=O)CCc1ccccc1)c1nc2ccc(F)cc2s1 | · | · | · | · | · | 0
COc1ccc(OC)c(NC(=O)Nc2c(O)ccc3ccccc23)c1 | 2 | -3 | -3 | 5 | 4 | 0
Cc1[nH]c2c(ccc3cccnc32)c1C | 0 | -4 | -3 | 3 | 6 | 0
SMILES | Casp6 inh | S100A4 inh HTS | RAD52 anneal inh | MLL AF4-AF9 inh | RAD54 inh | XiGFP reactiv
COc1ccc(CN(C)C(=O)c2ccc(OCC(=O)Nc3cccc(C(F)(F)F)c3)c(OC)c2)c(OC)c1 | 57* | -8 | 1 | 8 | 4 | 0
O=C(CNC(=O)c1ccc(Cl)cc1Cl)OCc1cn2cc(Br)ccc2n1 | 1 | 74* | -20 | -2 | -3 | 0
O=C(C[C@@H]1CC[C@H](NC(=O)c2ccncc2)[C@H](CO)O1)NCC1CC1 | -1 | -1 | -4 | -4 | -13 | 0
O=C(C[n+]1ccc(/C=C/c2ccccc2)cc1)c1ccc2c(c1)OCCO2 | 10 | -1 | 76* | 17 | 26 | 0
Cc1noc(C)c1NC(=O)N1C[C@@H](O)COC[C@@H]2O[C@@H](CC(=O)N[C@@H]3CCN(Cc4ccccc4)C3)CC[C@H]21 | · | · | · | · | · | 0
CCCN(CCC)c1nc2ccccc2n2c(C)nnc12 | · | · | · | · | -1 | ·
CN1c2ccc(C3=CCCCC3)cc2[C@@H]2[C@@H](CCN2C(=O)C2CCCCC2)[C@H]1CO | 7 | 15 | -1 | 25* | · | 0
COc1cccc(C(=O)Oc2cc3c4c(c2)C(C)=CC(C)(C)N4C(=O)C3=O)c1 | 2 | 13 | 4 | 26* | 10 | ·
Cc1cc2c(=Cc3ccc(N(C)C)cc3)c3ccccc3n2[n+]1C | -4 | -131 | -65 | 30* | · | 0
CCOc1ccc2oc(C(=O)NCC(c3ccco3)N(C)C)c(C)c2c1 (stereo not given) | -1 | 0 | -1 | 6 | -3 | 0
C[C@H](CO)N1C[C@H](C)[C@@H](CN(C)S(=O)(=O)c2ccc(F)cc2)Oc2c(NC(=O)NC3CCCCC3)cccc2C1=O | 1 | 5 | -7 | 49*! | -11 | -1
COc1ccc(NC(=O)Nc2ccc3c(c2)C(=O)N([C@H](C)CO)C[C@H](C)[C@H](CN(C)Cc2ccccc2)OCCCC[C@H](C)O3)cc1 | -1 | -10 | 54* | 8 | 8 | 0
O=C(c1cccnc1)N1CC(=O)N2[C@H](C1)[C@H](c1ccc(/C=C/c3ccccc3)cc1)[C@@H]2CO | 1 | -33 | -8 | 37* | · | 0
COc1ccc(/C=N/NC(=O)CCN2CCN(c3ccccc3)CC2)c(OC)c1OC | · | · | · | · | 5 | ·
Cc1ccccc1S(=O)(=O)N(C)C[C@H]1OCc2cnnn2CCCC(=O)N([C@@H](C)CO)C[C@H]1C | -1 | -4 | -1 | 0 | 2 | 0
CNC[C@H]1Oc2c(NC(=O)Nc3ccc(OC)cc3)cccc2C(=O)N([C@H](C)CO)C[C@@H]1C | 0 | -8 | -10 | 1 | -1 | -1
